# Measured values taken from the EternaBench riboswitch data.
# Test system: MS2 coat protein
# Assay: apparent Kd, MS2 coat protein; higher = weaker binding; RNA-MaP array; FMN 200 µM where present
# Procedure, shortened: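 Designs were transcribed by stalled E. coli RNA polymerase on Illumina sequencing-chip clusters. They were titrated with SNAP-549-labelled MS2 coat protein from 0.7 or 1.5 nM, doubling to 3 µM, in 100 mM Tris-HCl pH 7.5, 80 mM KCl, 4 mM MgCl2, BSA, DTT, yeast tRNA and Tween-20, without and then with constant ligand. The apparent Kd is the median of filtered per-cluster fits after normalisation of green signal to red-channel RNA signal and control-cluster median Fmax.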
# [1] = designed as: OFF switch for flavin mononucleotide, no ligand
# [2] = ligand present: flavin mononucleotide, designed as: OFF switch for flavin mononucleotide
# [3] = designed as: ON switch for flavin mononucleotide, no ligand
# [4] = ligand present: flavin mononucleotide, designed as: ON switch for flavin mononucleotide
Sequence,apparent Kd [1],apparent Kd [2],apparent Kd [3],apparent Kd [4]
CCCACACUUGUGAGGAUAUGGAUAGCUGCUGCUGAUUAGAAGGCACAUGAGGAUCACCCAUGUCACCCUCAUGG,278 nM,255 nM,,
UUAAAUCGAAACAUGAGGAUCACCCAUGUGUUGUAAUUAAUAUAGGAUAUGUGUAUACUUUUAUAAUAGAAGGAUGAUAAUACU,,,17.4 nM,12.1 nM
UGUUGUAUUACAGGAUAUCUAGUAUUUUCAUUUAGAGAAGGGUAUUCACAUGAGGAUCACCCAUGUAUAUACGAGGAAGUUGUG,,,43.7 nM,45.4 nM
ACUGAAGUCACAGGAUAUCAUAUGCCGGCACAUUGAGAAGGGUGACUGGGCUACAUGAGGAUCACCCAUGUGCCGUCGUAACAA,,,29.8 nM,36.9 nM
UGCUAACUGUAGAAGGGUGACAUGAGGAUCACCCAUGUGCACGCGCGAUUUACGGCGCGCGUGCCACAGGAUAUACAGUCGAGU,,,28.3 nM,54.4 nM
CGUGUCGUAUGAGGAUAUGGUCAGCUUUGCUGACCAGAAGGCAUGUCAAUAGACAUGAGGAUCACCCAUGUAGUAAAGACACGA,,,378 nM,40.6 nM
UAAACACCCUCAUGUGCCUGAGGACAUGAGGAUCACCCAUGUAAGGAUAUAGCCAUUAAAUCUAACUAGAAGGUACAGGACAUC,242 nM,169 nM,,
ACAUGAGGAUCACCCAUGUAUACAUAGGAUAUUGAGGAUCAGGGAUGUUUUACAGGAUAUGUCUACGAGAAGGAUGCAAGUACA,,,33.5 nM,28.6 nM
GUCAGCUCGUGAGGAUAUACAACACUGCUUCGGCAGUGUAUAAAGAUCACAUGAGGAUCACCCAUGUAGAAGGCACGAGCUGAU,15.2 nM,213 nM,,
AGCUAGGCAGGAUAUACGUAAAUGUCGAAAGACGUAUUGGGACAUGAGGAUCACCCAUGUAGAAGGGUCUAGCA,37.6 nM,123 nM,,
AACAGUACAGGAUAUACAUGAGGAUCACCCAUGUGAGAAUUAAGUGGCAUACCACAAAGUAGAAGGGUACUGGA,29.7 nM,202 nM,,
CUGAUGUUAGGAUAUCAGGCUGUGCGCGAAAACGGGCGGCAUGAGAAGGAACAUGAGGAUCACCCAUGUGACGG,47.3 nM,124 nM,,
AAUAAUAGCGAGGAUAUCGUAUCGGAAACGAUACGAGAAGGCGUAACAUGAGGAUCACCCAUGUUCCUCAAUAA,38 nM,313 nM,,
CAUUAAUUGAUUAUUGUAUUUAUACAGGAUAUGUAACAUGAGGAUCACCCAUGUAUACAUGGGAAACAGAAGGGUAUAUAAAGA,33.7 nM,29.9 nM,,
CGGACCGGCUCAGGAUAUGGGUGCUCAAAAGACAUGAGGAUCACCCAUGUCUCAAGCUGUGCACAUCAGAAGGGAGCUUCGGGU,,,13.3 nM,16.3 nM
AUCUUGCGAGGAUAUACUUACUUUUUUUCAUUUGGUUGCGAACAUGAGGAUCACCCAUGUAGAAGGUGCAUAAC,27.6 nM,23.6 nM,,
AUAUUAAUAUAGGAUAUCGAAUUUAUUAAUUAUCGAGAAGGAUAAACAUGAGGAUCACCCAUGUGGUAUCAUGG,181 nM,225 nM,,
AGUAACAGAGGAUAUACUAUUUUAUGUGUUUAUUAUUUUGAACAUGAGGAUCACCCAUGUAGAAGGCUGAAUAA,27 nM,30.1 nM,,
GUAAUCAGUAAUAAAAGCCCGGGCGCAGAAGGCCAGACACAUGAGGAUCACCCAUGUAUCCCUAUGGAGGAUAUGUGUCACGUG,,,72.8 nM,22.9 nM
UCCAGGCGAGGAUAUACAAAGAUUUUUUCGUUUUGUCUCGAACAUGAGGAUCACCCAUGUAGAAGGUGCUGCUG,57.5 nM,52.9 nM,,
GGAGCAUAUGUCAGGAUAUCGUGGUCGAUAGAUCACGAGAAGGGACAUGAGGAUCACCCAUGUCUGUCCGCUCC,14.2 nM,16.4 nM,,

Sequence,apparent Kd [1],apparent Kd [2],apparent Kd [3],apparent Kd [4]
AGAUACAACCAGAAGGACAUGAGGAUCACCCAUGUAGGAUAUGGGUUACACGUUCCUGUGAAUUGUAACGACGCUACGAAGAGU,,,113 nM,12.3 nM
GUGUAGAUAGGAUAUACAUGAGUCUAGCGAAGCUAGAUUCUACAUGAGGAUCACCCAUGUAGAAGGGUCUACAC,15.9 nM,18.5 nM,,
CUUUUGGCAGGAUAUGCUUUUUUUGACAUGAGGAUCACCCAUGUGAUGCAGUUUGGGUUUGCAGAAGGGCCUGAGU,98.1 nM,131 nM,,
UUAAAUCAUGUAGGAUAUGCAUGGCGAAGCUACGCAGAAGGACAUGAGGAUCACCCAUGUUAUAGCUACCCAGAUCGGUGGCAA,90.2 nM,237 nM,,
CGUUGGUUAGGAUAUGCCCUCCUGGUGGGAAGGCCGGGUGGGUAGAAGGGACAUGAGGAUCACCCAUGUAUGGA,72.3 nM,26.8 nM,,
GGUUGUCAUAGUCAUCCUUUCCGUACAUGAGGAUCACCCAUGUAGGAUAUGCUACUCACAGUGUGGCAGAAGGGCGUGUGUCUU,,19.4 nM,,
UAUAUGUCAGGAUAUCGAUUGGAGCGGAAUUUAGCUUUGGUCGAGAAGGGACAUGAGGAUCACCCAUGUUCCUC,30 nM,142 nM,,
UAAGUGUGAGGAUAUUCGUAGUACACGGAGACGUGUAUUACGGAGAAGGCACAUGAGGAUCACCCAUGUUCCUU,20.7 nM,182 nM,,
GCAAAGCCUGACAUGAGGAUCACCCAUGUUAGAUUGUUAUGUCAGGAUAUUGUCUAGAACCUAGACAAGAAGGGAUGCUUUGCU,,,337 nM,26.4 nM
UCAGGCUUCGAGAAGGACAUGAAUCGUAGCAUUGCUACGAUGAAAUAUACAUGAGGAUCACCCAUGUAGGAUAUCGGAGUCUGC,5.35 nM,6.13 nM,,
UGGUACUAGGGAGGAUAUGGGAAGAUACAUGAGGAUCACCCAUGUUUAAGAAUUCCGAGAGGCAACUAGAAGGCCCUAGUACCU,,,35.7 nM,13 nM
UGGUACUAGGGAGGAUAUGGGAAGAUACAUGAGGAUCACCCAUGUUUAAGAAUGCAGAGAGGCAACUAGAAGGCCCUAGUACCU,,,324 nM,18.7 nM
AUCAGCUCGUCAGGAUAUACGUCACUACGUCAGCAGUGUGGUAAGAUCACAUGAGGAUCACCCAUGUAGAAGGGACGAGCUGAU,21.4 nM,201 nM,,
CUUAUGUGAGGAUAUCAGUAGUGAUACGAUAGUAUUACUGCUGAGAAGGUACAUGAGGAUCACCCAUGUUCCUC,17.1 nM,20.4 nM,,
UCAUAAUAGAUCCUAUUUAUCUACAUGAGGAUCACCCAUGUGCAGGAUAUGCUAUAAUUUAAUAAGCAGAAGGGCAAUUUCAGA,96.8 nM,381 nM,,
UUGGACGUCGUAGGAUAUGUAGGAUAUUCCUACAUGAGGAUCACCCAUGUUGACAUGGAAGAAAGACAGAAGGACGAUGUCCAU,,,325 nM,8.48 nM
UUGGACGUCGUAGGAUAUGUAGGAUAUUCCUACAUGAGGAUCACCCAUGUUUACAUGGAAGAAGGACAGAAGGACGAUGUCCAU,,,1320 nM,14.5 nM
AAUUGACACGUAGGAUAUCGAUCUAUAUUAACACGAGAAGGACGUACAUGAGGAUCACCCAUGUUUAAUGGAGUAGAUAAGUUG,112 nM,257 nM,,
GGAUGACAAAGUCAUCCUUAACGAACAUGAGGAUCACCCAUGUAGGAUAUGCUUCUCAAAGAGAAGCAGAAGGACAUGUGCCUU,33.3 nM,256 nM,,
GAAGUUUCCUGAGGAUAUACAUGAGGAUCACCCAUGUAAUGCUUGACUUCAGUAGAAGGCGGGAAACGAAAUUUCGGUGAUCAG,353 nM,140 nM,,
CCAUGGAAUGUAGGAUAUGUCUGACAAAGUCAGACAGAAGGACAUGAGGAUCACCCAUGUAGGAAACAACCACAUAAACCAUGG,6.83 nM,7.08 nM,,
